One molecule from ChEMBL document CHEMBL4354861, “Re-Evaluating the Mechanism of Action of α,β-Unsaturated Carbonyl DUB Inhibitors b-AP15 and VLX1570: A Paradigmatic Example of Unspecific Protein Cross-linking with Michael Acceptor Motif-Containing Drugs” (J Med Chem, 2020) can be followed below.

For assay [1], the target named is Ubiquitin carboxyl-terminal hydrolase BAP1 (Homo sapiens) (UniProt Q92560). The assay can be described thus: Inhibition of His6-tagged recombinant human BAP1 assessed as reduction in cleavage of luminescent substrate Ub-AML at 100 uM. The procedure, abridged:
(§1)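 Purified recombinant DUBs assayed with Ub-AML as luminescent substrate, using the Glo reagent protocol and read on a microplate luminometer.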

Another assay concerns the target Anamorsin (Homo sapiens) (UniProt Q6FI81). The assay can be described thus: Inhibition of CIAPIN1 in human KMS11 cells assessed as induction of high molecular weight complex formation at 1 to 10 uM incubated for 6 hrs by immunoblot analysis. The assay is classed as cell-based. Background: Immunoblotting shows a protein as a band on a membrane.
A further assay concerns SiHa. The assay can be described thus: Cytotoxicity in human SiHa cells assessed as reduction in cell viability incubated for 72 hrs Cell-titer Glo reagent based assay. The assay is classed as functional. Summed up: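 Tumor lines grown at 37 °C, 5% CO2 with 10% FBS (DMEM for HeLa and SiHa; RPMI for HCT116) and exposed to compound for 72 h. Viability read by CellTiter Glo luminescence; IC50 derived from n=6.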

Assay [2] addresses T1, Ubiquitin carboxyl-terminal hydrolase 28 (Homo sapiens) (UniProt Q96RU2).
T1 sequence (whole entry): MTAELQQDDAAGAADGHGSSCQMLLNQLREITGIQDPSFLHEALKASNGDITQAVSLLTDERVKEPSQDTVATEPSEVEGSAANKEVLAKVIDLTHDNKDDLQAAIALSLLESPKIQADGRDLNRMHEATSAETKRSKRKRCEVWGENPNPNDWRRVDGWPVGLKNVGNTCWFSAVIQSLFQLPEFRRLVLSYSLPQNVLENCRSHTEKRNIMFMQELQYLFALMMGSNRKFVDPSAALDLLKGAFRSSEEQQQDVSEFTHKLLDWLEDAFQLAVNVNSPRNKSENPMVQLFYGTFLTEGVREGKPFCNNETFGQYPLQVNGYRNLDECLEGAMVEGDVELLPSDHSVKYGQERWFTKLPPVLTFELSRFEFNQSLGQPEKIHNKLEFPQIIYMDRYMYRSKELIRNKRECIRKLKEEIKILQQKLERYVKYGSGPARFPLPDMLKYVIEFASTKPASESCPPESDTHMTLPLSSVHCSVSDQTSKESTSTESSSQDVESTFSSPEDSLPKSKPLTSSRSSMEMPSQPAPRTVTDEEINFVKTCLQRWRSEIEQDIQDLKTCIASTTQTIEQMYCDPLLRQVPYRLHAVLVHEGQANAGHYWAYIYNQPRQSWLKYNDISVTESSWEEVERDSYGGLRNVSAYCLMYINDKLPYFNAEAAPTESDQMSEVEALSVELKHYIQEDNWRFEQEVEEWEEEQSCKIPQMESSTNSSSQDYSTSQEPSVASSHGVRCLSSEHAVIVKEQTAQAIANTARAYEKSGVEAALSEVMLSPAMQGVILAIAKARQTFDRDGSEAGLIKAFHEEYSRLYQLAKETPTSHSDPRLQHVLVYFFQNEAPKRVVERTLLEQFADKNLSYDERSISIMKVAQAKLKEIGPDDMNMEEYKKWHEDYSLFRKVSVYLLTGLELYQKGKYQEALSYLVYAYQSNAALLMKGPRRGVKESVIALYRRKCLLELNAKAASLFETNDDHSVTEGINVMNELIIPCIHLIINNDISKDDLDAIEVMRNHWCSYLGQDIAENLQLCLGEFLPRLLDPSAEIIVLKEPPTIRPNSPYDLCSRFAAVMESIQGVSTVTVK
The assay is described as follows: Inhibition of USP28 in human HeLa cell extracts assessed as inhibition of HA-Ub-C2Br probe labeling at 1 to 100 uM incubated for 30 mins by immunoblot analysis. The assay is classed as cell-free.

Another assay deals with Ataxin-3 (Homo sapiens) (UniProt P54252). The assay can be described thus: Inhibition of human recombinant Ataxin-3 assessed as reduction in cleavage of luminescent substrate Ub-AML at 100 uM. Summed up:
as §1

The target of assay [3] is T2, Ubiquitin carboxyl-terminal hydrolase isozyme L5 (Homo sapiens) (UniProt Q9Y5K5).
T2 sequence (whole entry): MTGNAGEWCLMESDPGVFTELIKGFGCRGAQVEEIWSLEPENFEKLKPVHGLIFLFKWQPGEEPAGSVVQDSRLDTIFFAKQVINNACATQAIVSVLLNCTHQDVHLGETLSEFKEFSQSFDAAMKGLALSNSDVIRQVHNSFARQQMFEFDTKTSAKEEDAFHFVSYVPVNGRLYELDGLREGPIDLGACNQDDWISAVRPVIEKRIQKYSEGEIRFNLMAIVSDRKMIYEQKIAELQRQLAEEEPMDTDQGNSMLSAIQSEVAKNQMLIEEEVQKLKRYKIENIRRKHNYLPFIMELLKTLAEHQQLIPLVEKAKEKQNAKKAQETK
The assay is described as follows: Inhibition of UCH-37 in intact human HeLa cells assessed as induction of formation of high molecular weight complexes with USP14 at 10 uM incubated for 2 hrs in presence of dithiothreitol by immunoblot analysis. The assay is classed as cell-based. Summed up:
(§2)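 Intact HeLa cells (DMEM, 10% FBS, about 80% confluent) treated 2 h with vehicle or 10 μM compound, with or without 10 mM DTT or 10 mM GSH. Cells washed in cold PBS and lysed in RIPA with protease and phosphatase inhibitors. High-MW species detected by SDS-PAGE immunoblot; shorter exposures served as loading control.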

The target in assay [4] is Ubiquitin carboxyl-terminal hydrolase 14 (Homo sapiens) (UniProt P54578). The assay is described as follows: Inhibition of USP14 in intact human HeLa cells assessed as induction of formation of high molecular weight complexes with USP14 at 10 uM incubated for 2 hrs by immunoblot analysis. The assay is classed as cell-based. Summed up: as §2
Chain of Ubiquitin carboxyl-terminal hydrolase 14 (Homo sapiens) (P54578 whole entry): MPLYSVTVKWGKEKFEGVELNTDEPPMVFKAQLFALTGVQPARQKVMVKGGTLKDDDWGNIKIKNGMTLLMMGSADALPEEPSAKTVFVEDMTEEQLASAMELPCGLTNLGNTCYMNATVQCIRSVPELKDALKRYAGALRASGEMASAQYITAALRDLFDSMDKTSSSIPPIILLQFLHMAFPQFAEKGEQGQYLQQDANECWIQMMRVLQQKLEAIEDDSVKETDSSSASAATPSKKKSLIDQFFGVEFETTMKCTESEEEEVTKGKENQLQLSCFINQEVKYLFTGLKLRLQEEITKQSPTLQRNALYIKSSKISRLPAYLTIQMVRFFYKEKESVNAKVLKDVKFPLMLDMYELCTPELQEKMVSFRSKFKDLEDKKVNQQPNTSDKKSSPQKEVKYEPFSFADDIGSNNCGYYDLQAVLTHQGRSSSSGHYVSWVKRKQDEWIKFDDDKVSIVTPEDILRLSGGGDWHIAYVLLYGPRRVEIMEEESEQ
For assay [5], the system named is HeLa. The assay is described as follows: Inhibition of deubiquitinase in human HeLa cell extracts assessed as inhibition of HA-Ub-C2Br probe labeling at 1 to 100 uM incubated for 30 mins by immunoblot analysis. The assay is classed as cell-free.
In assay [6] the target is Ubiquitin carboxyl-terminal hydrolase isozyme L1 (Homo sapiens) (UniProt P09936). The assay can be described thus: Inhibition of human recombinant UCHL1 assessed as reduction in cleavage of luminescent substrate Ub-AML at 100 uM. The procedure, abridged: as §1
Chain of Ubiquitin carboxyl-terminal hydrolase isozyme L1 (Homo sapiens) (P09936 whole entry, looked up): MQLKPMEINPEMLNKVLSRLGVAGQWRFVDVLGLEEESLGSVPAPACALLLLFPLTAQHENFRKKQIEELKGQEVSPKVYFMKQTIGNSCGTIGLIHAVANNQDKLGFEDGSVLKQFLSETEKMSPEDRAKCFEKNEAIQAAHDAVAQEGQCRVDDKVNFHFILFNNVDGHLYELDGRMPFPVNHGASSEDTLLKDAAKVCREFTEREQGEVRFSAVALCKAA
Assay [7] has as its target Ubiquitin carboxyl-terminal hydrolase 14 (Homo sapiens) (UniProt P54578). The assay is described as follows: Inhibition of USP14 in human HeLa crude cell extracts assessed as induction of formation of high molecular weight complexes with USP14 at 10 uM incubated for 2 hrs in presence of dithiothreitol by immunoblot analysis. The assay is classed as cell-free.
For assay [8], the system named is HeLa. The assay can be described thus: Inhibition of deubiquitinase in human HeLa cell extracts assessed as increase in high molecular weight protein complexes at 10 uM incubated for 2 hrs in presence of GSH by SDS-PAGE and Coomassie Blue staining based method. The assay is classed as cell-free.
Assay [9] deals with Ubiquitin carboxyl-terminal hydrolase 14 (Homo sapiens) (UniProt P54578). The assay can be described thus: Inhibition of USP14 in intact human HeLa cells assessed as induction of formation of high molecular weight complexes with USP14 at 10 uM in presence of glutathione incubated for 2 hrs by immunoblot analysis. The assay is classed as cell-based. The procedure, abridged: as §2

The target is the same in assay [10]. The assay can be described thus: Inhibition of USP14 in human HeLa crude cell extracts assessed as induction of formation of high molecular weight complexes with USP14 at 10 uM incubated for 2 hrs in presence of glutathione by immunoblot analysis. The assay is classed as cell-free.
The test system of assay [11] is HeLa. The assay can be described thus: Inhibition of deubiquitinase in human HeLa cell extracts assessed as decrease in global DUB activity at 10 uM using luminescent substrate Ub-AML. The assay is classed as cell-free. Summed up:
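HeLa crude extracts used as the DUB source, prepared as for the ABP assays. Global DUB activity read by luminescence with Ub-AML substrate, using the Glo reagent protocol.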

Calls of active or inactive are those of the source. The calls are words filed in the database; no cut-off is given here.

Chain of Anamorsin (Homo sapiens) (Q6FI81 whole entry): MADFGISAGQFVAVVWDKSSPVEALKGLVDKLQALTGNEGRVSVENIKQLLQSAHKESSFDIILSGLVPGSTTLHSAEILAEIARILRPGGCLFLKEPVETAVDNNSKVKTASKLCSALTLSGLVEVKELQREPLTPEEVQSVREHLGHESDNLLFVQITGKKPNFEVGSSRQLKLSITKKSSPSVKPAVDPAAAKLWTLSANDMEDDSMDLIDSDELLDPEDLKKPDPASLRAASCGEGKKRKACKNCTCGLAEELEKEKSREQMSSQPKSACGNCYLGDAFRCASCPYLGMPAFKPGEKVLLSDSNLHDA
Chain of Ubiquitin carboxyl-terminal hydrolase BAP1 (Homo sapiens) (Q92560 whole entry): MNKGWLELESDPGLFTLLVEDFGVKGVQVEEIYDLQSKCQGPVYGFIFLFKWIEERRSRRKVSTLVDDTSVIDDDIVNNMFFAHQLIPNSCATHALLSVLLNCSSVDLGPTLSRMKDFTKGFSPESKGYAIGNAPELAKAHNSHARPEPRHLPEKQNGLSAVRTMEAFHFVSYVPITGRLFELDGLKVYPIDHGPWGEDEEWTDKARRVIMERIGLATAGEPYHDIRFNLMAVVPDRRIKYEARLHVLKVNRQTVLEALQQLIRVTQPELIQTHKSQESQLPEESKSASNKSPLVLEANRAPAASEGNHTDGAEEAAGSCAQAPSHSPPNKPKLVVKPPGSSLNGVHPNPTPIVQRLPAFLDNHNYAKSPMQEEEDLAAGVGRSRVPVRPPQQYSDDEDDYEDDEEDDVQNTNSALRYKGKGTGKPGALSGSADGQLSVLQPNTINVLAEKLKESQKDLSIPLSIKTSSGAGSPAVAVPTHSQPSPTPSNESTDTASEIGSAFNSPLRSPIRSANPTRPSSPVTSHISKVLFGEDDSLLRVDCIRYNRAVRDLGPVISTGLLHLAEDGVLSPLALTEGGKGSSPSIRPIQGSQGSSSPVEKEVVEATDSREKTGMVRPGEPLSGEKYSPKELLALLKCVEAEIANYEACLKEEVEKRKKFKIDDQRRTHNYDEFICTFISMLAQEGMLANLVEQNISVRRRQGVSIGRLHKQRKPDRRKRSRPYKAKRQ
Chain of Ataxin-3 (Homo sapiens) (P54252 whole entry): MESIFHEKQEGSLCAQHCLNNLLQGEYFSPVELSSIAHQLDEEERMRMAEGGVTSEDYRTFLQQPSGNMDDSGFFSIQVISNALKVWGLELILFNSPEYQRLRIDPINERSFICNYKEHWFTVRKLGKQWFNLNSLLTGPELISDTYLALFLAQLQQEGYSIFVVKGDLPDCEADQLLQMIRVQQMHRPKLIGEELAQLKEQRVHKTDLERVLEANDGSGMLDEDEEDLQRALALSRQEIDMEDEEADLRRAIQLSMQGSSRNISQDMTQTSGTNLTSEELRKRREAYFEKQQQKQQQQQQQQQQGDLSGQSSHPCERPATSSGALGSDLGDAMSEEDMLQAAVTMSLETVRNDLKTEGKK

Consider `C=CC(=O)N1C/C(=C\c2ccc([N+](=O)[O-])cc2)C(=O)/C(=C/c2ccc([N+](=O)[O-])cc2)C1`, for which the inhibition result (in assay [1]; at Anamorsin (Homo sapiens); in [2]; on Ataxin-3 (Homo sapiens); in assay [4]; in the assay on HeLa [5]) was “Active” each time. In addition, the inhibition result (in assay [6]; in the assay on HeLa [11]) was “Active” throughout. The result in the assay on SiHa was Active. The inhibition entry (in assay [3]; in [7]; with HeLa [8]; in assay [9]; in [10]) was “inactive” throughout.
